Columns and labels:
[1] = substrate: C[C@@H](O)[C@H]1C(=O)N2C(C(=O)O)=C(SCCNC=N)C[C@H]12; experiment: Activity of Aeromonas hydrophila beta lactamase CphA at pH 8.0
How it was run: (§1)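 Wild-type CphA kinetics with imipenem as substrate, measured in a mixed buffer adjusted to the stated pH with HCl or NaOH. The buffer held 40 mM sodium acetate, 20 mM each of cacodylate, MOPS, TAPS, CHES and CAPS, and 20 μg/ml BSA. Runs were at 30°C in thermostatted cells. Km and kcat came from initial rates. At pH 10 only kcat/Km was taken, because imipenem hydrolyses spontaneously.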

[2] = substrate: C[C@@H](O)[C@H]1C(=O)N2C(C(=O)O)=C(SCCNC=N)C[C@H]12; experiment: Activity of Aeromonas hydrophila beta lactamase CphA at pH 7.0; how it was run: as §1
[3] = substrate: C[C@@H](O)[C@H]1C(=O)N2C(C(=O)O)=C(SCCNC=N)C[C@H]12; experiment: Activity of Aeromonas hydrophila beta lactamase CphA at pH 9.0; how it was run: as §1

B1: Beta-lactamase (Aeromonas hydrophila), Q44079 (protein)
chain: MMKGWMKCGLAGAVVLMASFWGGSVRAAGMSLTQVSGPVYVVEDNYYVQENSMVYFGAKGVTVVGATWTPDTARELHKLIKRVSRQPVLEVINTNYHTDRAGGNAYWKSIGAKVVSTRQTRDLMKSDWAEIVAFTRKGLPEYPDLPLVLPNVVHEGDFTLQEGKLRAFYAGPAHTPDGIFVYFPDQQVLYGNCILKEKLGNLSFADVKAYPRTLERLKAMKLPIKTVVGGHDSPLHGPELIDHYEALIKAAPQS
B1 gave a Km [1] of 83 µM, a kcat [1] of 140 s⁻¹ and a Km [2] of 120 µM. The kcat [2] was 210 s⁻¹, the Km [3] was 63 µM and the kcat [3] was 49 s⁻¹.
